Key:
Steryl-sulfatase [1] = target: T1, Steryl-sulfatase (Homo sapiens, UniProt P08842); test: Reversible inhibition of STS (unknown origin) using 4-MUS as substrate measured over 10 mins by fluorescence assay; conditions: read-out: Ki(app)
T1 sequence (P08842 whole entry): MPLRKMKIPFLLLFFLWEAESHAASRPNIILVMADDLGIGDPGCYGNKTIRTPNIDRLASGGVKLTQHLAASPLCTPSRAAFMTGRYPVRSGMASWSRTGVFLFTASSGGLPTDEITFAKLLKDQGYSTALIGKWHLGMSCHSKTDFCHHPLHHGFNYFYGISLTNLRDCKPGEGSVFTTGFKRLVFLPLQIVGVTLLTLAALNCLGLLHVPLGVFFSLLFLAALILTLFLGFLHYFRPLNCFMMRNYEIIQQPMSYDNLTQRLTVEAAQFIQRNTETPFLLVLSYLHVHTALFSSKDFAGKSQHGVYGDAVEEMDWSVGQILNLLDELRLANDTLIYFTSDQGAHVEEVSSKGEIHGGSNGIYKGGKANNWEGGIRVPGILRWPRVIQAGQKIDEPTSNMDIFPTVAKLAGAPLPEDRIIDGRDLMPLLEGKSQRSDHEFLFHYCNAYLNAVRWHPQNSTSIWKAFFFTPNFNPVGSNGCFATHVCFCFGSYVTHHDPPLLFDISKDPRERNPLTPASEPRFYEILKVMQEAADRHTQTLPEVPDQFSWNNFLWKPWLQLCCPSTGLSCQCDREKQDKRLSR
In short: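 Purified STS at 10 nM final with 200 µM 4-MUS in 0.1 M Tris-HCl pH 7.0 (enzyme stock contained Triton X-100). Eleven inhibitor levels, 5 nM–5 µM, were added from DMSO/buffer. 4-Methylumbelliferone fluorescence (ex 360, em 460 nm) was followed for 10 min at 24 °C, in quadruplicate, with no-enzyme controls. Vi/V0 initial rates were fitted for IC50. K_i^app was the IC50-vs-[E]T intercept at 10–80 nM STS.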

Steryl-sulfatase [2] = target: T1, Steryl-sulfatase; test: Inhibition of STS (unknown origin) using 4-MUS as substrate measured over 10 mins by fluorescence assay
In short: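 Purified STS (10 nM final) in 0.1 M Tris-HCl pH 7.0 containing Triton X-100, 4-MUS 200 µM final, and inhibitor at eleven concentrations (5 nM–5 µM). Ex 360/em 460 fluorescence read over 10 min at 24 °C, in quadruplicate, with no-enzyme controls. Vi/V0 from initial rates fit to a slope-factor equation. For tight binders, Ki app is the y-intercept of IC50 vs [E] (10–80 nM).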

In the case of C[C@]12CC[C@@H]3c4ccc(O)c(F)c4CC[C@H]3[C@@H]1CC[C@@H]2NS(=O)(=O)c1cccc(C(F)(F)F)c1, the Ki (Steryl-sulfatase [1]) is reported as 2.5 nM.
For C[C@]12CC[C@@H]3c4cc([N+](=O)[O-])c(O)cc4CC[C@H]3[C@@H]1CC[C@@H]2NS(=O)(=O)c1cccc(Br)c1, the IC50 (Steryl-sulfatase [2]) was 50 nM.
Compound CC(C)(C)c1ccc(S(=O)(=O)N[C@H]2CC[C@H]3[C@@H]4CCc5c(ccc(O)c5[N+](=O)[O-])[C@H]4CC[C@]23C)cc1 has an IC50 (Steryl-sulfatase [2]) of 8 nM.
Work on CC(C)(C)c1ccc(S(=O)(=O)N[C@H]2CC[C@H]3[C@@H]4CCc5cc(O)c([N+](=O)[O-])cc5[C@H]4CC[C@]23C)cc1 yielded an IC50 (Steryl-sulfatase [2]) of 81 nM.
Work on C[C@]12CC[C@@H]3c4cc(Br)c(O)cc4CC[C@H]3[C@@H]1CC[C@@H]2NS(=O)(=O)c1cccc(C(F)(F)F)c1 yielded an IC50 (Steryl-sulfatase [2]) of 95 nM.
Compound C[C@]12CC[C@@H]3c4cc([N+](=O)[O-])c(O)cc4CC[C@H]3[C@@H]1CC[C@@H]2NS(=O)(=O)c1cccc(C(F)(F)F)c1 has an IC50 (Steryl-sulfatase [2]) of 67 nM.
